Bioassay records (PubChem BioAssay)
DAGLB inh: diacylglycerol lipase beta (human) inhibition | inhibition, % at 5.17 µM | HEK293T DAGLB membrane lysate, EnzChek fluorogenic substrate | AID 504411 | 0.059% of 340,000 active; in the data active means inhibition above about 34%;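 further: 0% = enzyme with vehicle and 100% = wells lacking enzyme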
Target sequence (Q8NCG7 whole entry, looked up): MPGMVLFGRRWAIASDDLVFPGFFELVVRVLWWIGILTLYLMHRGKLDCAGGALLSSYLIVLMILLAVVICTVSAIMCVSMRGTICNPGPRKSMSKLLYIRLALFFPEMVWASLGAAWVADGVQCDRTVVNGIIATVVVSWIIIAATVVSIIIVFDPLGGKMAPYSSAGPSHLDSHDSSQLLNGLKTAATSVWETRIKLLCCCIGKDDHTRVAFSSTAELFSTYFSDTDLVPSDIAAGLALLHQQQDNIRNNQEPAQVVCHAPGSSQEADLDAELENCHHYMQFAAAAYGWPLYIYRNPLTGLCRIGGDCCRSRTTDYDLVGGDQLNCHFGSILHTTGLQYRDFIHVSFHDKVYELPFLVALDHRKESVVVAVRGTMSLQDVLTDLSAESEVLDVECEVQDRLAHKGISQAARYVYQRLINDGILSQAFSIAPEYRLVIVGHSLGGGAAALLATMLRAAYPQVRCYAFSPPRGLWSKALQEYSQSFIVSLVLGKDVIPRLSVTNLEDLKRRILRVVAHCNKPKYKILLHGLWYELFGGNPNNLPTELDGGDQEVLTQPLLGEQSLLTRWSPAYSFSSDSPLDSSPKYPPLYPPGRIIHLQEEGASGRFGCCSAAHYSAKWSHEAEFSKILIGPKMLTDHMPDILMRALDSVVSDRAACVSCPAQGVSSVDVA
TCR-CD3 inh: human TCR-CD3 binding inhibition. 0.37% of 360,000 active. inhibition, % at 9.4 µM. TAMRA-labeled TCR probe fluorescence, biochemical. AID 651800; in the data active means inhibition above about 19%;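 further: recombinant mutant TCR 2C K166C tagged with TAMRA read by polarization; 0% = receptor in buffer alone and 100% = receptor with positive control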
SIAE primary: human SIAE inhibition, primary screen; inhibition, % at 9.66 µM; 0.69% of 370,000 active; SIAE FP-Rh probe binding, fluorescence polarization;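 active means inhibition above a cutoff: mean of compounds within the control limits plus 3 SD of those, cut at about 17% in these data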;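 further: 0% = plate median of compound wells and 100% = probe without SIAE protein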
mABHD4 FP: ABHD4 (mouse) inhibition, primary FP screen; Q8VD66; purified mABHD4, FP-Rh probe fluorescence polarization; inhibition, % at 8.92 µM; 0.54% of 370,000 active; AID 720543;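 active means inhibition exceeding the mean over every tested compound plus 3 SD, cut at about 30% in these data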;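 further: 0% = plate median of compound wells and 100% = S159A mutant with DMSO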
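Assay system: wild-type mouse ABHD4 protein; compound: single nominal dose of 8.92 µM, 0.89% DMSO final; schedule: 45 min + 60 min at 25 °C; measured by: FP readout, ex 525 nm / em 598 nm; evaluation: % inhibition of FP-Rh probe binding versus controls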
HTRA1 inhibitor: inhibitors of human serine peptidase HTRA1 | recombinant HTRA1, FP-rhodamine activity-based probe, fluorescence polarization | inhibition, % at 5.96 µM | 0.5% of 340,000 active | AID 504803; in the data active means inhibition above about 36%;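 further: 0% = enzyme with DMSO and 100% = wells lacking enzyme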
ABHD4 confirm: confirmation of mouse ABHD4 inhibitors. shares compounds with mABHD4 FP. purified mABHD4, FP-Rh probe fluorescence polarization. inhibition, % at 8.92 µM. 55% of 1,800 active;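 active means mean inhibition across replicates above the hit cutoff set in the primary screen, cut at about 30% in these data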;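 further: 0% = wild-type ABHD4 with DMSO and 100% = catalytically dead S159A mutant with DMSO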
SIAE inh conf: confirmation of human SIAE inhibitors. SIAE FP-Rh activity-based probe, fluorescence polarization. inhibition, % at 9.66 µM. shares compounds with SIAE primary. 13% of 2,300 active;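 active means mean inhibition of the replicates above the hit cutoff set in the primary screen, cut at about 17% in these data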;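 further: 0% = SIAE with DMSO and probe and 100% = probe without SIAE; inhibitors lower polarization as more probe stays unbound to SIAE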
Active calls of the source: *; · = no result shown; + = active, no number; ! = repeats disagree. In the library only some 1.6% were active in any assay of this set; here they are far more common.

SMILES | DAGLB inh | TCR-CD3 inh | SIAE primary | mABHD4 FP | HTRA1 inhibitor | ABHD4 confirm | SIAE inh conf
O=C(O)Cc1c[nH]c2cccc(O)c12 | -2 | 13 | 23* | 53* | 9 | 23 | 12
Nc1ccc2ccc(O)cc2c1 | 2 | 4 | 19* | 40* | 7 | 33* | 3
CCC(CO)Oc1cc(NCc2ccc(Cl)cc2)c2ncn(C(C)C)c2c1 (stereo not drawn) | 2 | -8 | -2 | 12 | 23 | · | ·
Cc1cc[n+](-c2[nH]c(=O)sc2/C=N/NC([S-])=Nc2ccccc2)cc1C | 1 | 12 | 19* | 31* | 22 | 28 | 3
Oc1ccc2c(c1)OCC1(O)Cc3cc(O)c(O)cc3C21 (stereo not drawn) | 1 | · | + | 110* | 31 | 129* | +
COc1cc(C=Nn2c(-c3cc(-c4ccccc4)n[nH]3)n[nH]c2=S)ccc1OC(C)=O | · | · | 9 | 0 | · | · | ·
Brc1cc2c(cc1C1Nc3ccccc3C3C=CCC31)OCO2 (stereo not drawn) | -4 | 7 | 8 | 5 | -2 | · | ·
O=C1N=c2ccccc2=C1c1sc(=S)n(NC(=O)c2ccccc2)c1O | 3 | 3 | 23* | 33* | 7 | 42* | 31*
COc1ccc(/C=N\NC(=O)CN2CCN(Cc3ccccc3)CC2)cc1OCc1ccccc1 | · | · | -6 | 3 | · | · | ·
Cc1ccc(Nc2nc3ccccc3s2)c(C)c1 | -3 | 4 | 2 | 19 | -20 | · | ·
O=S(=O)(Nc1ccc(O)c2ncccc12)c1ccccc1F | · | 29* | 29* | 39* | · | 42* | 10
O=C(/C=C/c1ccco1)c1cccnc1 | -2 | 18 | 15 | 36* | 3 | -3 | ·
CC(=O)O[C@]1(C(C)=O)CCC2C3C=C(C)C4=CC(=O)CC[C@]4(C)C3CC[C@@]21C (stereo partly drawn) | -6 | 2 | 2 | 4 | -1 | · | ·
CCOC(=O)C1=CCN(S(=O)(=O)c2cccc(Cl)c2)C1c1cccc(Br)c1 (stereo not drawn) | · | 3 | 1 | -8 | · | · | ·
C=CCNc1nc(Nc2ccc(OC)c(OC)c2)c2sc(-c3ccccc3)cc2n1 | · | -6 | 25* | 42* | · | 51* | 33*
Cc1ccc(C2CC(=O)Oc3cc(O)ccc32)cc1 (stereo not drawn) | 0 | 10 | 19* | 55* | 30 | 44* | 11
CCCCNc1c(-c2ccc(OC)c(SC(C)CC)c2)nc2cc(C)ccn12 (stereo not drawn) | -5 | -6 | 18*! | 44* | 9 | 65* | 10
CC(C)(C)C1=Nn2c(nnc2-c2ccc(C(C)(C)C)cc2)SC1 | · | · | -3 | -13 | · | · | ·
O=c1nc2s/c(=C\c3ccc(-c4ccccc4[N+](=O)[O-])o3)c(=O)n2nc1-c1ccccc1 | 13 | 1 | 22* | 40* | 27 | 34* | 6
COc1ccc(O)c(/C=N/Nc2nc3ccccc3[nH]2)c1 | -1 | -9 | 12 | 21 | -4 | · | ·
COc1cc(/C=N/Nc2nc3ccccc3[nH]2)cc(OC)c1O | 5 | -4 | 18* | 38* | 12 | 26 | 16
CC1CCCCC1NC(=O)CN1C(=O)c2ccccc2S1(=O)=O (stereo not drawn) | -1 | 2 | 1 | 10 | -6 | · | ·
COc1cccc(C2(C)NC(=O)N(CC(=O)Nc3ccc(N4CCOCC4)cc3)C2=O)c1 (stereo not drawn) | 1 | 0 | 1 | 2 | 6 | · | ·
CCN(CC)CCCN1C=C2C(=O)C(C)(OC(=O)CCC(=O)OC)C(=O)C(Br)=C2C=C1c1ccc(OC)cc1 (stereo not drawn) | 7 | 8 | 3 | 15 | 20 | · | ·
C[C@@H](NC(=O)c1ccc(C#Cc2cccc(F)c2)cn1)C(C)(C)O | · | · | 7 | 5 | · | · | ·
SMILES | DAGLB inh | TCR-CD3 inh | SIAE primary | mABHD4 FP | HTRA1 inhibitor | ABHD4 confirm | SIAE inh conf
Cc1nn(-c2ccccc2)c(C)c1/C=N/Nc1nc2ccccc2[nH]1 | 4 | -5 | 24* | 42* | 19 | 56* | 37*
O=C(NCCc1ccccn1)c1ccc2c(c1)ncn2C1CCCCC1 | · | · | 4 | 2 | · | · | ·
O=C1NN(c2cccc(Br)c2)C(=O)/C1=C\c1ccc(O)cc1 | 21 | 3 | 19* | 37* | -1 | 41* | 4
COc1ccc(Cn2c(O)c(/C=N/NC(=O)c3cccnc3)c3ccccc3c2=O)cc1 | 3 | 0 | 29* | 31* | 10 | 45* | 7
COc1ccc2[nH]c3c(NCCC4=CCCCC4)ncnc3c2c1 | 2 | 0 | 50* | 39* | 1 | 61* | 45*
O=C(O)c1cccc(N/N=C/C2=C(Cl)c3cc(Cl)ccc3SC2)c1 | 9 | 3 | 21* | 30* | -18 | 87* | 31*
COc1cc(NC(=O)c2ccccc2)c(C)cc1NC(=O)CSc1nnc(-c2ccccc2F)n1-c1ccc(C)cc1 | · | · | -1 | -9 | · | · | ·
CC1=CC(=O)C=CC1=Nc1ccc(N(C)C)cc1 | · | -5 | 17* | 64* | · | 57* | 12
COC(=O)c1ccc(CC(=O)c2c(C)cc(O)cc2O)o1 | 5 | 10 | 24* | 38* | 6 | 11 | 5
CCOc1ccc(S(=O)(=O)N(C(=O)c2ccco2)c2cc3sc(=O)oc3c3ccccc23)cc1 | 6 | 1 | 18* | 42* | 11 | 1 | -2
O=C(N/N=C/c1c(O)n(-c2ccccc2Cl)c(=O)c2ccccc12)c1cccnc1 | 0 | 11 | 9 | 22 | 31 | · | ·
Cc1ccc(NC(=O)C2CCN(S(=O)(=O)c3ccc4[nH]c(=O)oc4c3)CC2)cc1F | -2 | 9 | -6 | 16 | -7 | · | ·
Clc1ccc2c(N/N=C/c3cccc(Br)c3)ccnc2c1 | -5 | 4 | 27* | 32* | -12 | 31* | 35*
CN1CC=C2C(C#N)=C(N)C(C#N)(C#N)C(CCc3ccccc3)C2C1 (stereo not drawn) | 1 | · | · | · | 14 | · | ·
O=C(N/N=C/c1c(O)n(Cc2ccccc2)c(=O)c2ccccc12)c1cccnc1 | 2 | 3 | 26* | 62* | 23 | 73* | 12
Cc1cc([N+](=O)[O-])nn1Cc1ccc(C(=O)N/N=C/c2ccc(F)cc2)cc1 | -1 | 0 | 1 | 2 | -9 | · | ·
O=C(CN1CCN(Cc2ccccc2Cl)CC1)N/N=C\c1ccccc1F | · | · | -4 | -8 | · | · | ·
C[C@H]1COc2cc(Br)ccc2S(=O)(=O)N1Cc1cn(Cc2ccco2)nn1 | · | · | 5 | 3 | · | · | ·
COc1ccc(/C=N/NC(=O)c2cc3c(OC)ccc(OC)c3[nH]2)cc1O | -3 | -3 | 24* | 33* | 17 | 47* | 11
Cc1cc(N2CCNC[C@@H]2C)ccc1N1CCS(=O)(=O)CC1 | · | 1 | 4 | 0 | · | · | ·
CCC/C=N/Nc1nc2ccccc2s1 | -1 | -9 | 7 | 50* | 28 | 17 | ·
Cc1ccc(S(=O)(=O)N(C(=O)c2ccco2)c2cc3sc(=O)oc3c3ccccc23)cc1 | -1 | 1 | 34* | 50* | 18 | 7 | 4
